Source: ChEMBL document CHEMBL3745713, “Bromotyrosine-derived metabolites from an Indonesian marine sponge in the family Aplysinellidae (Order Verongiida)” (Bioorg Med Chem Lett, 2016)

Tests used:
[1] = Cytotoxicity against mouse NIH/3T3 cells assessed as cell growth at 50 uM measured at 72 hrs by CyQuant proliferation assay relative to control; assay type: cell-based, NIH3T3; conditions: read-out: Activity
How it was run: (§1)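 Single-concentration screen at 50 and 5 μM across the cancer lines and normal mouse NIH3T3 fibroblasts. Cell growth was read by CyQuant proliferation assay at 72 h. Values are expressed relative to DMSO-treated control. Done in triplicate, one experiment (n=1).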

[2] = Cytotoxicity against human A2780S/CP5 cells assessed as cell growth at 50 uM measured at 72 hrs by CyQuant proliferation assay relative to control; assay type: functional; conditions: A2780S/CP5, 72 h, read-out: Activity; how it was run: as §1
[3] = Cytotoxicity against human A2780S cells assessed as cell growth at 5 uM measured at 72 hrs by CyQuant proliferation assay relative to control; assay type: functional; conditions: A2780, 72 h, read-out: Activity; how it was run: as §1
[4] = Cytotoxicity against human A2780S cells assessed as cell growth at 50 uM measured at 72 hrs by CyQuant proliferation assay relative to control; assay type: functional; conditions: A2780, 72 h, read-out: Activity; how it was run: as §1
[5] = Cytotoxicity against mouse NIH/3T3 cells assessed as cell growth at 5 uM measured at 72 hrs by CyQuant proliferation assay relative to control; assay type: cell-based, NIH3T3; conditions: read-out: Activity; how it was run: as §1
[6] = Cytotoxicity against human A2780S/CP5 cells assessed as cell growth at 5 uM measured at 72 hrs by CyQuant proliferation assay relative to control; assay type: functional; conditions: A2780S/CP5, 72 h, read-out: Activity; how it was run: as §1
[7] = Cytotoxicity against human U251MG cells assessed as cell growth at 50 uM measured at 72 hrs by CyQuant proliferation assay relative to control; assay type: functional; conditions: U-251, 72 h, read-out: Activity; how it was run: as §1
[8] = Cytotoxicity against human U251MG cells assessed as cell growth at 5 uM measured at 72 hrs by CyQuant proliferation assay relative to control; assay type: functional; conditions: U-251, 72 h, read-out: Activity; how it was run: as §1
A549 [9] = assay: Cytotoxicity against human A549 cells assessed as cell growth at 50 uM measured at 72 hrs by CyQuant proliferation assay relative to control; assay type: functional; conditions: A549, 72 h, read-out: Activity; how it was run: as §1
A549 [10] = assay: Cytotoxicity against human A549 cells assessed as cell growth at 5 uM measured at 72 hrs by CyQuant proliferation assay relative to control; assay type: functional; conditions: A549, 72 h, read-out: Activity; how it was run: as §1
MCF7 [11] = assay: Cytotoxicity against human MCF7 cells assessed as cell growth at 50 uM measured at 72 hrs by CyQuant proliferation assay relative to control; assay type: functional; conditions: MCF7, 72 h, read-out: Activity; how it was run: as §1
MCF7 [12] = assay: Cytotoxicity against human MCF7 cells assessed as cell growth at 5 uM measured at 72 hrs by CyQuant proliferation assay relative to control; assay type: functional; conditions: MCF7, 72 h, read-out: Activity; how it was run: as §1
[13] = target: Beta-secretase 1 (Homo sapiens) (UniProt P56817); assay: Inhibition of BACE1 (unknown origin) using BACE ED as substrate at 30.6 uM by EFC assay
Chain of Beta-secretase 1 (Homo sapiens) (P56817 whole entry): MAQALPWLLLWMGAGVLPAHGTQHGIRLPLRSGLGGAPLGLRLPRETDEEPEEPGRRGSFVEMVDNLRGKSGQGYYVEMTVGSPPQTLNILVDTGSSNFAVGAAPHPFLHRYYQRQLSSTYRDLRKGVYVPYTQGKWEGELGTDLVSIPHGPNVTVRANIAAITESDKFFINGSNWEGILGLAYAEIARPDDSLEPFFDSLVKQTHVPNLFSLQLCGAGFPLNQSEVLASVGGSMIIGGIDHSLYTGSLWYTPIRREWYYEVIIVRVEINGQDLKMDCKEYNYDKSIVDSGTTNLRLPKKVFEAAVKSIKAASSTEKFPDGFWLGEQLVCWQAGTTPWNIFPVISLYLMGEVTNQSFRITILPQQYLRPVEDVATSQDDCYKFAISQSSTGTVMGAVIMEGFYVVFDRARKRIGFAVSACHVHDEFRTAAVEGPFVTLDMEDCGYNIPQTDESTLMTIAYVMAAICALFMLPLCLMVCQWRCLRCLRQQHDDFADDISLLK

[14] = target: Beta-secretase 1 (Homo sapiens) (UniProt P56817); assay: Inhibition of BACE1 (unknown origin) using BACE ED as substrate at 39.6 uM by EFC assay
[15] = target: Beta-secretase 1 (Homo sapiens) (UniProt P56817); assay: Inhibition of BACE1 (unknown origin) using BACE ED as substrate at 42.6 uM by EFC assay
[16] = target: Beta-secretase 1 (Homo sapiens) (UniProt P56817); assay: Inhibition of BACE1 (unknown origin) using BACE ED as substrate at 48.3 uM by EFC assay
[17] = Cytotoxicity against human A2780S cells by CyQuant proliferation assay; assay type: functional, cell-based; conditions: A2780
How it was run: (§2)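 CyQuant proliferation assay in A2780S, cisplatin-resistant A2780CP (SCP5) and U251MG cells. Cells were exposed to varying concentrations, maximum 50 μM, and compared with solvent-only treated cells. IC50 was determined from triplicates, two independent experiments (n=2).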

[18] = Cytotoxicity against human A2780S/CP5 cells by CyQuant proliferation assay; assay type: functional, cell-based; how it was run: as §2
[19] = Cytotoxicity against human U251MG cells by CyQuant proliferation assay; assay type: functional, cell-based; conditions: U-251; how it was run: as §2
[20] = target: Beta-secretase 1 (Homo sapiens) (UniProt P56817); assay: Inhibition of BACE1 (unknown origin) using BACE ED as substrate at 41.7 uM by EFC assay
[21] = target: Beta-secretase 1 (Homo sapiens) (UniProt P56817); assay: Inhibition of BACE1 (unknown origin) using BACE ED as substrate at 42 uM by EFC assay
[22] = target: Beta-secretase 1 (Homo sapiens) (UniProt P56817); assay: Inhibition of BACE1 (unknown origin) using BACE ED as substrate at 31.8 uM by EFC assay
[23] = target: Beta-secretase 1 (Homo sapiens) (UniProt P56817); assay: Inhibition of BACE1 (unknown origin) using BACE ED as substrate at 31.4 uM by EFC assay
[24] = target: Beta-secretase 1 (Homo sapiens) (UniProt P56817); assay: Inhibition of BACE1 (unknown origin) using BACE ED as substrate at 41.9 uM by EFC assay

Compound | viability at 72 h, 50 µM [1] [%] | growth at 50 µM [2] [%] | growth at 5 µM [3] [%] | growth at 50 µM [4] [%] | viability at 72 h, 5 µM [5] [%] | growth at 5 µM [6] [%] | growth at 50 µM [7] [%] | growth at 5 µM [8] [%] | growth at 50 µM (A549 [9]) [%] | growth at 5 µM (A549 [10]) [%] | growth at 50 µM (MCF7 [11]) [%] | growth at 5 µM (MCF7 [12]) [%] | other results
CCCCCCC(C)CCCCCCCCC(=O)NCCc1cc(Br)c(OCCCNC(=O)C2=NO[C@@]3(C=C(Br)C(OC)=C(Br)[C@H]3O)C2)c(Br)c1 (stereo partly drawn) | 102 | 78 | 90 | 88 | 98 | 100 | 101 | 100 | 106 | 82 | 109 | 106 | 
CCCCC(C)CCC/C=C\CCCCCCC(=O)NCCc1cc(Br)c(OCCCNC(=O)C2=NO[C@@]3(C=C(Br)C(OC)=C(Br)[C@H]3O)C2)c(Br)c1 (stereo partly drawn) | 98 | 66 | 82 | 76 | 100 | 105 | 90 | 98 | 104 | 98 | 104 | 105 | inhibition [13]: 60%
COC1=C(Br)[C@@H](O)[C@]2(C=C1Br)CC(C(=O)NCCCOc1c(Br)cc(CCNC(=N)N)cc1Br)=NO2 | 25 | 8 | 78 | 12 | 100 | 45 | 32 | 94 | 48 | 85 | 24 | 98 | inhibition [14]: 40%
COc1c(Br)cc(C/C(=N\O)C(=O)NCCc2cc(Br)c(OCCCN)c(Br)c2)cc1Br | 16 | 12 | 81 | 11 | 105 | 78 | 24 | 107 | 24 | 92 | 26 | 95 | inhibition [15]: 62%
CNCCCOc1c(Br)cc(CCNC(=O)/C(Cc2ccc(O)c(Br)c2)=N/O)cc1Br | 105 | 51 | 82 | 26 | 99 | 94 | 40 | 111 | 64 | 97 | 69 | 100 | inhibition [16]: 48%; IC50 [17]: > 50 µM; IC50 [18]: > 50 µM; IC50 [19]: > 50 µM
COC1=C(Br)[C@@H](O)[C@]2(C=C1Br)CC(C(=O)NCCCOc1c(Br)cc(CCN)cc1Br)=NO2 [ARAPLYSILLIN 1] | 7 | 22 | 8 | 14 | 38 | 11 | 30 | 32 | 17 | 16 | 71 | 36 | inhibition [20]: 27%
CNCCCOc1c(Br)cc(CCNC(=O)/C(Cc2cc(Br)c(OC)c(Br)c2)=N/O)cc1Br | 3 | 10 | 11 | 13 | 101 | 29 | 30 | 17 | 11 | 42 | 58 | 50 | inhibition [21]: 74%
COc1c(Br)cc(C/C(=N\O)C(=O)NCCCOc2c(Br)cc(CCN)cc2Br)c(O)c1Br | 104 | 9 | 60 | 9 | 102 | 96 | 20 | 111 | 21 | 96 | 27 | 97 | inhibition [21]: 36%; IC50 [17]: 20 µM; IC50 [18]: 40 µM; IC50 [19]: 50 µM
COC1=C(Br)[C@@H](O)[C@]2(C=C1Br)CC(C(=O)NCCCOc1c(Br)cc(CCNC(=O)CCCCCCCCCCCC(C)C)cc1Br)=NO2 | 95 | 48 | 77 | 18 | 88 | 68 | 80 | 98 | 85 | 88 | 64 | 103 | inhibition [22]: 57%
CCCCCCC(C)CCCCCCCC(=O)NCCc1cc(Br)c(OCCCNC(=O)C2=NO[C@@]3(C=C(Br)C(OC)=C(Br)[C@H]3O)C2)c(Br)c1 (stereo partly drawn) | 95 | 79 | 85 | 87 | 94 | 109 | 97 | 99 | 105 | 89 | 101 | 104 | inhibition [23]: 70%
COC1=C(Br)[C@@H](O)[C@]2(C=C1Br)CC(C(=O)NCCCOc1c(Br)cc(C(=O)O)cc1Br)=NO2 | 29 | 25 | 37 | 21 | 94 | 33 | 39 | 101 | 68 | 81 | 60 | 86 | inhibition [24]: 35%
